Bioassay records as filed in PubChem.
An excerpt weighted towards active compounds, which were near 3.7% of everything screened.
Myeloid diff 2: promotes myeloid progenitor differentiation; ER-HoxA9 myeloid progenitors, lysozyme-GFP differentiation, flow cytometry; calls only at 10 µM; 1% of 360,000 active; AID 624256;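 active = normalized GFP-positive differentiation at or above the plate's own cutoff, the solvent-only control mean plus 3 SD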;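 note: cells exposed to compound for four days before flow analysis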
MC4R antag cAMP: human MC4R antagonism in cAMP assay. inhibition, % at 6.5 µM. P32245. AID 540295. MC4R-expressing cells, MTII-stimulated cAMP, LANCE TR-FRET. 0.48% of 360,000 active;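 active = inhibition above its plate's cutoff, the mean of tested wells on that plate plus 3 SD, cut at about 29% in these data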;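 note: 0% = Melanotan II alone and 100% = Melanotan II plus saturating MCL0020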
Target sequence (P32245 whole entry, looked up): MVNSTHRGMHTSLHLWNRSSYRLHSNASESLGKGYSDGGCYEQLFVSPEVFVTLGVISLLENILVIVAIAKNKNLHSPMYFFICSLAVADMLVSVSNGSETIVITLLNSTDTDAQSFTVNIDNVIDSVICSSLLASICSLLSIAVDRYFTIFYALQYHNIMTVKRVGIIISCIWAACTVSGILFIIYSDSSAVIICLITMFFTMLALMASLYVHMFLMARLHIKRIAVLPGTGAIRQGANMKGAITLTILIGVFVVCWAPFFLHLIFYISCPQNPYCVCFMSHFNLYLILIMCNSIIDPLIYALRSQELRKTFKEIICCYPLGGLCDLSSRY
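Test system: U2OS cells stably expressing human melanocortin 4 receptor (MC4R); also added: Melanotan II challenge; compound: 6.5 µM single dose; timing: 30-min compound preincubation, 1-h Melanotan II challenge, 1-h detection, room temperature; signal: Eu-cAMP/anti-cAMP TR-FRET, emission 671 nm; repeats: one well per compound, no replicates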
MC4R ag barr: activates human MC4R beta-arrestin recruitment | activation, % at 8.9 µM | AID 540308 | U2OS MC4R beta-arrestin complementation, luminescence; percent of melanotan II response, DMSO zero | P32245 | 0.98% of 360,000 active;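 active = activation above a per-plate cutoff, the mean activation of sample wells on that plate plus 3 SD, cut at about 8% in these data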
EBI2 block: EBI2 (human) antagonism. EBI2 beta-arrestin recruitment, luminescence, 7a,25-OHC stimulated. P32249. 0.81% of 360,000 active. inhibition, % at 5 µM. AID 651636; in the data active = inhibition above about 38%;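 note: enzyme fragment complementation signal reports receptor beta-arrestin coupling in cells; 0% = agonist plus DMSO wells and 100% = wells without agonist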
Target sequence (P32249 whole entry, looked up, the tested form may be a part): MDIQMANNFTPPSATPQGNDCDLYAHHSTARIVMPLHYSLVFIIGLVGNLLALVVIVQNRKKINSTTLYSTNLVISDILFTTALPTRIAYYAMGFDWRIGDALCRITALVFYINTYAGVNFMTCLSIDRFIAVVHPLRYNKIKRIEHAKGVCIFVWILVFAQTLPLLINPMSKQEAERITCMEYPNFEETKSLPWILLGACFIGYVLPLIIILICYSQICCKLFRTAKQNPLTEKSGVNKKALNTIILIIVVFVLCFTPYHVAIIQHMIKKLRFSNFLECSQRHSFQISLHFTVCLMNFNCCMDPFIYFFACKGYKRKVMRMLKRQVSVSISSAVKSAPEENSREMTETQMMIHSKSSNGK
Granule exo inh: blocks lytic granule exocytosis | TALL-104 LAMP-1 surface exposure, flow cytometry; cells stimulated with thapsigargin and PMA | 0.66% of 360,000 active | inhibition, % at 10 µM;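 active = inhibition above about 55%, limit read from the data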
cAMP nonselect: nonselective cAMP signaling inhibitor, MC4R antagonist counter-screen; 26% of 1,600 active; inhibition, % at 6.5 µM; AID 602193; parental U2OS, forskolin cAMP, LANCE TR-FRET; shares compounds with MC4R antag cAMP;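 active = mean inhibition over triplicates above the low-control well mean plus 3 SD, set per campaign, cut at about 13% in these data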;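 note: signal is single emission at 671 nm which falls as cellular cAMP rises; 0% = forskolin-stimulated wells and 100% = buffer without forskolin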
MC4R antag conf: human MC4R cAMP antagonism confirmation; shares compounds with MC4R antag cAMP; inhibition, % at 6.5 µM; AID 602195; 27% of 1,600 active; MC4R-expressing cells, MTII-stimulated cAMP, TR-FRET; in the data active = inhibition above about 29%;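 note: 0% = agonist stimulated wells alone and 100% = agonist stimulated wells plus saturating reference antagonist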
An asterisk follows results filed as active; i = inactive; ? = inconclusive; . = no result shown; + = active, no number.

SMILES | Myeloid diff 2 | MC4R antag cAMP | MC4R ag barr | EBI2 block | Granule exo inh | cAMP nonselect | MC4R antag conf
COc1ccc(S(=O)(=O)NNC(=O)C(=O)NNc2ccccn2)cc1 | i | 31* | 1 | -16 | -3 | 2 | -18
O=C(COC(=O)c1ccccc1)Nc1cc(S(=O)(=O)N2CCCCCC2)ccc1Cl | i | 7 | 8.8* | 0 | 0 | . | .
COC(=O)CSc1nnc(-c2ccc(S(=O)(=O)NCc3ccccc3Cl)cc2)o1 | i | 36* | 1 | -6 | 50 | 10 | 40*
CC(=O)c1ccc(NC(=O)CN2C(=O)NC(C)(C3CCCCC3)C2=O)cc1 (centres undefined) | i | 5 | 0 | -3 | 6 | . | .
O=C(c1cc(-c2ccccc2Cl)nc2ccccc12)N1CCN(c2ccccc2O)CC1 | i | 0 | -4 | 17 | -4 | . | .
Cc1ccc(NC(=O)c2nc(S(=O)(=O)Cc3ccccc3C)ncc2Cl)cc1C | ? | 32* | -5 | 56* | 42 | 30* | 15
NC(=O)c1[nH]cnc1N=NN(CCO)Cc1ccccc1 | i | 4 | 1 | -3 | 7 | . | .
O=[N+]([O-])c1cc(-c2csc(NCCc3nc4cc(Cl)c(Cl)cc4n3CCCO)n2)ccc1Cl | i | 33* | -2 | 12 | 20 | 16* | 20
CN1CCN(C(=O)c2cc3ccccc3[nH]2)CC1 | i | 2 | 1 | 13 | -8 | . | .
COc1ccccc1CNC(=O)c1cc(-c2ccncc2)nc2c(Cl)cccc12 | i | 7 | -1 | 10 | 2 | . | .
COc1ccc(C(=O)OCC(=O)N2c3ccccc3CC2C)cc1S(=O)(=O)N1CCOCC1 (centres undefined) | i | 8 | 0 | 7 | -8 | . | .
Cc1ccc(S(=O)(=O)N2CCOCC2)cc1C(=O)NCCCN1CCCC1=O | i | 7 | 0 | -4 | -4 | . | .
CN(C(=O)COC(=O)c1ccc(Cl)c(S(=O)(=O)NCc2ccccc2)c1)C1CCS(=O)(=O)C1 (centres undefined) | i | 12 | -3 | 3 | 2 | . | .
CC(=O)Nc1ccc(OCC(O)CN2CCN(S(=O)(=O)c3ccc(NC(C)=O)cc3)CC2)cc1 (centres undefined) | i | 3 | -1 | -8 | 0 | . | .
COc1ccccc1NC(=O)c1ccc(NC(=O)Cc2n[nH]c(=O)c3ccccc23)cc1 | i | 30* | 2 | -13 | -4 | 5 | 1
Cc1cccc(-n2c(-c3ccoc3C)n[nH]c2=S)c1 | i | 30* | 1 | -17 | 3 | 4 | 0
O=C(Nc1ccccc1)Nc1ccccc1NS(=O)(=O)c1cccs1 | i | 30* | 1 | -6 | -1 | 1 | 8
COC(=O)c1cc(S(=O)(=O)NCCCN2CCCC2=O)cn1C | i | -3 | -4 | -8 | -2 | . | .
O=C(O)c1ccc(/C=C2\COc3ccccc3C2=O)cc1 | i | 36* | -3 | 5 | -5 | 5 | 6
CCOC(=O)[C@]12CCCC=C1N(Cc1ccccc1)C(=O)[C@H](CC(=O)N1CCCC1)C2 | i | . | . | -9 | -7 | . | .
O=C1CN(C(=O)Cn2ncc(Cl)c(Cl)c2=O)c2ccccc2N1 | ? | 44* | 2 | 5 | 2 | 20* | 30*
CCc1cc(=O)oc2cc(OC(C)C(=O)N3CC[C@@]4(O)CCCC[C@H]4C3)ccc12 (some centres undefined) | i | 2 | -2 | -8 | -3 | . | .
O=C(Nc1ccc(-c2nc3cc(Cl)ccc3c(=O)o2)cc1)c1ccco1 | i | 5 | -3 | -3 | 0 | . | .
FC(F)Oc1ccc(-n2cc(-c3ccc(Cl)cc3)[n+]3c2CCCCC3)cc1 | i | 29* | -1 | -5 | 6 | -1 | -5
CCN(Cc1ccc(NC(C)=O)cc1)CC1CCCN(CCc2cccc(OC)c2)C1 (centres undefined) | i | 5 | 0 | 4 | 51 | . | .
SMILES | Myeloid diff 2 | MC4R antag cAMP | MC4R ag barr | EBI2 block | Granule exo inh | cAMP nonselect | MC4R antag conf
CSCCC(NC(=O)c1ccc(Cl)cc1)C(=O)OCC(=O)Nc1cc(Cl)ccc1C#N (centres undefined) | i | 32* | 3 | 7 | 0 | 13* | 29*
Nc1c(C(=O)Nc2ccc(Cl)c(C(=O)O)c2)sc2nc3c(cc12)CCCC3 | i | 3 | -1 | 3 | -1 | . | .
CCCOc1cc(N(CC)CC)ccc1/C=C(/C#N)c1nc2ccc(C)cc2[nH]1 | ? | 7 | -1 | 33 | 0 | . | .
CCOC(=O)N1CCC(N2CCCC(CO)(Cc3ccccc3C)C2)CC1 (centres undefined) | i | 5 | -2 | 5 | 1 | . | .
N#Cc1c(-c2ccccc2)cc(C2CC2)nc1SCC(=O)O | i | 22 | -2 | -5 | 3 | . | .
CC(C)(C)c1cc(C(c2cccnc2)N2CCN(CCO)CC2)cc(C(C)(C)C)c1O (centres undefined) | ? | 29* | -3 | 3 | 45 | 10 | 19
Cn1c(=O)oc2cc(S(=O)(=O)N3CCC(C(=O)N4CCN(c5ccccc5)CC4)CC3)ccc21 | i | 7 | 0 | -3 | 3 | . | .
CC(=O)c1cccc(NC(=S)N2CCN(S(=O)(=O)c3ccccc3)CC2)c1 | i | 8 | -2 | 3 | -18 | . | .
O=C(N/N=C/c1cccnc1)c1cccc(S(=O)(=O)Nc2cccc(Cl)c2)c1 | i | 0 | 2 | -7 | -2 | . | .
Cc1cccc(N/N=C/c2ccc(O)c(O)c2O)c1 | i | 8 | -2 | 4 | -2 | . | .
NNC(=O)CNC(=O)C12CC3CC(CC(C3)C1)C2 | i | 29* | 3 | 7 | -4 | -5 | -16
Cc1c(C(=O)OCC(=O)Nc2ccc(S(N)(=O)=O)cc2)oc2c1ccc1ccccc12 | i | 35* | 2 | 4 | -8 | 2 | -5
O=C(NCc1cccnc1)c1cc(C2CCCCN2S(=O)(=O)Cc2ccccc2)on1 (centres undefined) | i | 2 | 1 | -8 | 8 | . | .
Cc1c(Br)c([N+](=O)[O-])nn1CC(=O)N1CCc2ccccc21 | i | 30* | 0 | 6 | -3 | -1 | 4
CCOC(=O)c1c(NC(=O)CN2CCCc3ccccc32)sc(C)c1C | i | 12 | -1 | 8 | -3 | . | .
Cn1ccc2c(-c3ccc(C(F)(F)F)cc3)cc3c(c21)C1CCC3O1 (centres undefined) | i | . | . | -1 | -3 | . | .
Brc1ccsc1-c1csc(-c2ccncc2)n1 | i | 34* | 1 | -4 | 24 | 4 | -10
Nc1[nH]nc2ncc3cc4ccccc4nc3c12 | i | 29* | 0 | -7 | -1 | -8 | -10
